OX1R antag-1: OX1R (HCRTR1) antagonists, primary screen, fluorescence, CHO/OX1R cells, Fluo-8 calcium, orexin A | 0.43% of 330,000 active | inhibition, % at 5 µM | AID 434989, 2010 | Fluo-8 calcium fluorescence;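 active = inhibition above its plate's threshold, mean inhibition of all tested compounds on the plate plus 3 SD, cut at about 37% in these data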;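 also: 0% = orexin A challenge wells and 100% = SB-334867-A antagonist wells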
Target sequence (O43613 whole entry, looked up): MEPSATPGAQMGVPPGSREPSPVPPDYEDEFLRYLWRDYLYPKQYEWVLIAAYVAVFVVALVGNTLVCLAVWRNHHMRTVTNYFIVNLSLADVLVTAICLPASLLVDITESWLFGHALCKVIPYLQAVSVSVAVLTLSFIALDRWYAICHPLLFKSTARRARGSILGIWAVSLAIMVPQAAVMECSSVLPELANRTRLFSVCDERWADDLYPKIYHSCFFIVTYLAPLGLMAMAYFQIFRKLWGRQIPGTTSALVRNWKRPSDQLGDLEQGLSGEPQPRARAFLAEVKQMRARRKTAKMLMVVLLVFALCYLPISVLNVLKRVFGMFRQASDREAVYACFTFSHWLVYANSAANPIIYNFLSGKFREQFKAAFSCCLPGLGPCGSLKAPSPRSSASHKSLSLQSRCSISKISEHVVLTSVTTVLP
M1 ag parental: counter-screen for M1 agonists: effect in parental CHO-K1 cells. Fluo-8 calcium fluorescence; scaled to maximal ATP response, vehicle zero. activation, % at 3 µM. 0.48% of 360,000 active; in the data active = activation above about 15%;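 also: untransfected CHO-K1 host cells lacking M1 receptor as counterscreen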
CHO-K1 Ca PAM: nonselective calcium activators in parental CHO-K1 cells, primary screen, counter-screen for M1 PAM project, cell-based, Fluo-8 calcium fluorescence, full deck, 1536-well | activation, % at 3 µM | AID 602247, 2012 | 0.02% of 360,000 active | ATP EC20; 0% at ATP EC20, 100% at ATP max;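 active = activation above the run cutoff, the mean activation of all test compounds plus 3 SD, cut at about 40% in these data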;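 also: peak over basal fluorescence ratio in a 140 s read after ATP addition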
OX1R antag-2: antagonists of human orexin 1 receptor (OX1R); Orexin/Hypocretin receptor type 1 (Homo sapiens), O43613; OX1R-expressing cells, FRET antagonist read-out; inhibition, % at 6.6 µM; 1.8% of 330,000 active; AID 485270, 2010; in the data active = inhibition mostly above about 38%, no sharp cut-off; inactive = mostly below about 40%;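 also: 0% = agonist challenge alone and 100% = reference antagonist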
CHO-K1 Ca antag: nonselective inhibitor or artifact in parental CHO-K1 cells. ATP-induced calcium, Fluo-8 fluorescence. inhibition, % at 3 µM. 0.6% of 360,000 active;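 active = inhibition above a per-plate cutoff, the plate's mean sample inhibition plus 3 SD, cut at about 24% in these data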;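 also: 0% = DMSO plus EC80 ATP and 100% = DMSO alone without ATP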
CHO parental Ca: ATP-evoked calcium signal inhibitors, parental CHO, primary screen, counter-screen for OX1R antagonist project, cell-based, fluorescence, Fluo-8 calcium dye; parental CHO-K1, ATP-induced calcium, Fluo-8 fluorescence; inhibition, % at 5.6 µM; 0.63% of 330,000 active; AID 463079, 2010;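 active = inhibition above that plate's mean sample inhibition plus 3 SD, cut at about 26% in these data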;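 also: 0% = ATP-challenged DMSO wells and 100% = DMSO wells without ATP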
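Assay system – parental CHO cells · Reagent – ATP stimulus · Detection – intracellular calcium via Fluo-8 no-wash fluorescent dye · Evaluation – percent inhibition of ATP-evoked calcium rise, normalized to controls · Controls – ATP wells versus no-ATP DMSO wells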
OX1R HTRF confirm: OX1R (HCRTR1) antagonists, confirmation, cell-based, HTRF. shares compounds with OX1R antag-2. OX1R-expressing cells, HTRF antagonist assay. inhibition, % at 6.6 µM. 49% of 1,800 active; in the data active = inhibition above about 55%;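 also: CHO cells expressing OX1R stimulated with orexin A at about EC80; 0% = agonist challenge alone and 100% = reference antagonist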
CHO-K1 HTRF: signal inhibition in parental CHO-K1 cells, counter-screen for OX1R antagonist project, cell-based, HTRF. shares compounds with OX1R antag-2. HTRF counterscreen. inhibition, % at 6.6 µM. 48% of 1,800 active. AID 493232, 2011; in the data active = inhibition above about 17%;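 also: 0% = agonist challenge with vehicle and 100% = vehicle alone without agonist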
* marks the source's active call; other numbers are inactive results; nt = no result given. In the library only some 2.9% were active in any assay of this set; here they are far more common.

SMILES	OX1R antag-1	M1 ag parental	CHO-K1 Ca PAM	OX1R antag-2	CHO-K1 Ca antag	CHO parental Ca	OX1R HTRF confirm	CHO-K1 HTRF
Nc1c(N=Nc2ccccc2F)c(=O)[nH]n1-c1ccccc1	22	0	14	86*	-4	-9	67*	12
O=C1C=C(c2cccc3c2oc2ccccc23)CCC1	-30	-1	16	81*	-21	-25	60*	12
O=S(=O)(N1CCCCC1)N1CCN(CC(O)COc2ccc3cc(Br)ccc3c2)CC1 (stereo not drawn)	-6	3	16	12	-8	-10	nt	nt
COc1ccc(S(=O)(=O)N2CCOCC2)cc1C(=O)N(C)CCOc1ccc(Cl)cc1	-19	6	-6	2	4	-17	nt	nt
C=CCNC(=S)N/N=C(\C)c1cccnc1	-20	2	-9	104*	-12	-2	13	2
O=C(NCCN1CCOCC1)c1cccc(S(=O)(=O)Nc2ccc(Br)cc2)c1	-28	1	21	4	-18	-30	nt	nt
C=CCNC(=S)Nc1ccc(N(C)C)cc1	2	0	-15	17	8	-25	nt	nt
CCOC(=O)c1ccc(NC(=S)NCc2ccccc2)cc1	-8	10	-6	5	12	14	nt	nt
Cn1c(N=NC(=O)c2ccccc2)c(O)c2ccccc21	-15	1	5	137*	-4	-23	98*	52*
COC(=O)[C@]12CCCCC=C1N(Cc1ccco1)C(=O)[C@H](CC(=O)N1CCCCC1)C2	nt	4	-2	nt	-18	nt	nt	nt
O=C(c1cc(-c2ccccc2)nc2ccccc12)N1N=C(C(F)F)CC1(O)C(F)F (stereo not drawn)	-26	2	17	19	-2	-27	nt	nt
Cc1ccc(S(=O)(=O)N(C)C[C@@H]2OCc3cn(nn3)CCCC(=O)N([C@H](C)CO)C[C@H]2C)cc1	nt	1	13	nt	9	nt	nt	nt
NC(=O)c1c(NC(=O)c2ccccc2)sc2c1CCC2	14	0	18	89*	-6	-20	84*	3
CCCCNC(=O)c1cc2c(=O)n3cccc(C)c3nc2n(CCN2CCOCC2)c1=N	-24	1	8	112*	1	-38	50	55*
CCOCCCn1c(=NC(=O)c2cccnc2)c(C(=O)OCC)cc2c(=O)n3ccccc3nc21	-35	1	-24	111*	6	-20	57*	59*
CC(C)OC(=O)Nc1ccc(-c2ccc(NC(=O)OC(C)C)cc2Cl)c(Cl)c1	-27	0	1	8	-9	-4	nt	nt
COc1ccc(-c2ccc(SCC(=O)N3CC(=O)Nc4ccccc43)nn2)cc1	-18	2	16	97*	-15	-5	19	6
COc1ccc(CCN2C(=O)c3cccnc3C2=O)cc1OC	-11	0	-5	82*	12	-6	31	21*
O=C(CN1C(=O)S/C(=C/c2ccc(N3CCOCC3)cc2)C1=O)N1CCOCC1	6	0	-11	85*	16	-3	41	47*
Cc1ccc(C(=O)N(CC(C)C)c2nc3ccccc3s2)o1	-37	1	11	9	-17	-25	nt	nt
O=C(/C=C/c1ccccc1[N+](=O)[O-])OCC(=O)N1CCN(c2ccccc2)CC1	nt	2	9	nt	2	nt	nt	nt
CC1(C)Cc2ccccc2C2=NNC(=O)C2=N1	-6	0	2	117*	-1	1	54	78*
CCCC(=O)N1CCCC1(C)C(=O)Nc1ccc(-n2cncn2)cc1 (stereo not drawn)	nt	1	17	nt	-8	nt	nt	nt
COc1cccc(C(=O)N(Cc2cc3cc(C)ccc3[nH]c2=O)C(C)C)c1	4	1	8	77*	-7	-35	68*	3

Bioassay records: PubChem, The Scripps Research Institute Molecular Screening Center
